Assay results from the EternaBench riboswitch data.

Key:
MS2 coat protein [1] = experiment: apparent Kd, MS2 coat protein; higher = weaker binding; RNA-MaP array
Method in brief: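 Apparent Kd was taken as the median of binding curves fitted cluster by cluster. The designed RNAs were made by transcription of sequenced DNA templates on an Illumina sequencing chip and exposed to fluorescently labeled MS2 coat protein (1.5 nM to 3 μM) at room temperature, with or without input ligand, for 0.8–1.5 h at the lowest and 10–20 min at the highest concentrations. Any design measured on fewer than 10 clusters was left out.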

MS2 coat protein [2] = experiment: apparent Kd, MS2 coat protein; higher = weaker binding; RNA-MaP array; FMN 200 µM where present
Method in brief: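 On Illumina sequencing-chip clusters, designs were transcribed by stalled E. coli RNA polymerase and titrated with SNAP-549-labelled MS2 coat protein (0.7 or 1.5 nM, doubling to 3 µM), without and then with constant ligand, in 100 mM Tris-HCl pH 7.5, 80 mM KCl, 4 mM MgCl2, BSA, DTT, yeast tRNA and Tween-20. Apparent Kd is the median of filtered per-cluster curve fits to green signal normalised to red-channel RNA signal and control-cluster median Fmax.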

[3] = designed as: ON switch for flavin mononucleotide, no ligand
[4] = ligand present: flavin mononucleotide, designed as: ON switch for flavin mononucleotide
[5] = designed as: OFF switch for flavin mononucleotide, no ligand
[6] = ligand present: flavin mononucleotide, designed as: OFF switch for flavin mononucleotide

“AUAAACUAACAUGAGGAUCACCCAUGUAUGGAGAAAAUACCUAGAAGGAGGAUAUUUACAACAUCCAAGGAUAUAGGAGCCUCA” was tested. Which “apparent Kd” value (MS2 coat protein [1]; [3]) did it give?
The value was 68.1 nM.

What about the “apparent Kd” value (MS2 coat protein [1]; [4]) of the same sequence?
Its value is 42.4 nM.

“AUAGCAAAAGUGAGGAUAUUCGACAUAGAACGCAUGAAGAAGGCACAUGAGGAUCACCCAUGUUCUCGUUAGUA” was tested. Which “apparent Kd” value (MS2 coat protein [1]; [5]) did it give?
The value was 10.6 nM.

And the “apparent Kd” value (MS2 coat protein [1]; [6])?
Its value is 14.1 nM.

Which “apparent Kd” value (MS2 coat protein [1]; [5]) does the source give for “AUCACUGAGCGAGGAUAUUAUUUCAAAUCAACGACGAUCCUACACAUGAGGAUCACCCAUGUUAGUAAGAAGGCGCGCCAGAUG” here?
The value was 62.5 nM.

What about the “apparent Kd” value (MS2 coat protein [1]; [6]) of the same sequence?
Its value is 93.5 nM.

What does the source list for “AUGAGUAUUAAAGGAUAUCACUUAAUUGAUUGAUGAGAAGGUUAGAUGGCAUACAUGAGGAUCACCCAUGUGGUUUCAUGCGGU”?
apparent Kd (MS2 coat protein [1]; [5]): 86.3 nM; apparent Kd (MS2 coat protein [1]; [6]): 59.2 nM

With “AUGAUCGAACAGAAGGCACGGUGACAGUUAAAGUGAGGAUAUGUAGACAUGAGGAUCACCCAUGUUACUAUACACGGGUCUAUC” as the sequence, how does the “apparent Kd” value (MS2 coat protein [1]; [5]) read?
The value was 15.1 nM.

What about the “apparent Kd” value (MS2 coat protein [1]; [6]) of the same sequence?
The value was 45.9 nM.

“AUGCACUCAGUCAGGAUAUGCAACUUAUAAUACAGGCAGAAGGGACAUGAGGAUCACCCAUGUGGCCGGUAAGA” was tested. Which “apparent Kd” value (MS2 coat protein [1]; [5]) did it give?
The value was 9.13 nM.

And the “apparent Kd” value (MS2 coat protein [1]; [6])?
The value was 39.1 nM.

For “AUGCCUCCACUAGGAUAUUACAUCUACAUUUCCACUUUCAAACAGACAUGAGGAUCACCCAUGUGUAAGAAGGAGUGCCUAGAG”, which “apparent Kd” value (MS2 coat protein [1]; [6]) is on record?
Its value is 8.45 nM.

What does the source list for “AUGGUCUCUUAAGGAUAUAGCUAUACAGAGCGCACGUAGGUUAAAUACAUGAGGAUCACCCAUGUCUAGAAGGUAAGUACCGGA”?
apparent Kd (MS2 coat protein [1]; [3]): 11.6 nM; apparent Kd (MS2 coat protein [1]; [4]): 11.1 nM

What does the source list for “AUGGUGGCUUCAGGAUAUCGCAAGUUAAUACGUCCCACAUGAGGAUCACCCAUGUAACGGUGGGUCGAGAAGGGAACCAUCCCG”?
apparent Kd (MS2 coat protein [1]; [5]): 90.8 nM; apparent Kd (MS2 coat protein [1]; [6]): 63.5 nM

What does the source list for “UUUAUAUGAGGAUAUCCGAGGAGCCACAUGAGGAUCACCCAUGUCGUCUUUUGUGAUAGUGGAGAAGGUGUGUCAG”?
apparent Kd (MS2 coat protein [2]; [5]): 27.7 nM; apparent Kd (MS2 coat protein [2]; [6]): 31.6 nM

For “UUUAUGUGAGGAUAUAGUACUCCUUCUAUUAUUAUUGAGUACUAGAAGGCACAUGAGGAUCACCCAUGUAGUAC”, which “apparent Kd” value (MS2 coat protein [2]; [5]) is on record?
Its value is 30 nM.

What about the “apparent Kd” value (MS2 coat protein [2]; [6]) of the same sequence?
The value was 48.3 nM.

For “UUUAUGUGAGGAUAUCAGUAGUAAAAAAAUAAAAUUACUACUGAGAAGGCACAUGAGGAUCACCCAUGUCCUUC”, which “apparent Kd” value (MS2 coat protein [2]; [5]) is on record?
Its value is 18.6 nM.

What about the “apparent Kd” value (MS2 coat protein [2]; [6]) of the same sequence?
Its value is 20 nM.

Which “apparent Kd” value (MS2 coat protein [2]; [3]) does the source give for “UUUAUUAGUUAGAAGGCUUGAUGAAUUACAAUAGACAUGAGGAUCACCCAUGUGUAUUCAUGUCAAGAGGAUAUAGUCAUAUAU” here?
The value was 13.7 nM.

And the “apparent Kd” value (MS2 coat protein [2]; [4])?
Its value is 6.54 nM.

With “UUUCCACAUGAGGAUCACCCAUGUCAGGAUAUUAGAUCUAUUUAUACAUAUAAUUAUUUAAGAAGGGACACUAA” as the sequence, how does the “apparent Kd” value (MS2 coat protein [2]; [5]) read?
The value was 18.1 nM.

And the “apparent Kd” value (MS2 coat protein [2]; [6])?
The value was 16.9 nM.

Which results are given for “UUUCCGCAAGGAUAUACGGGCUGUGCUUUUCAUUUCUUACAACAUGAGGAUCACCCAUGUAGAAGGUGCUUCUU”?
apparent Kd (MS2 coat protein [2]; [5]): 208 nM; apparent Kd (MS2 coat protein [2]; [6]): 217 nM

“UUUGCAUACCGAGGAUAUUCAUAUAAUAAAUAAACAUGAGGAUCACCCAUGUGGCGAAAGCCUAGGGAGAAGGCGGAAUGCUUU” was tested. Which “apparent Kd” value (MS2 coat protein [2]; [3]) did it give?
Its value is 162 nM.

What about the “apparent Kd” value (MS2 coat protein [2]; [4]) of the same sequence?
The value was 30.1 nM.

How did the “apparent Kd” value (MS2 coat protein [2]; [5]) turn out when “UUUGGGUCAGGAUAUUGUUAGUUUAGUUGUUUGUAUUAGUUCGAGAAGGGACAUGAGGAUCACCCAUGUGGUUA” was run?
Its value is 70.5 nM.

And the “apparent Kd” value (MS2 coat protein [2]; [6])?
The value was 77.5 nM.

Which results are given for “UUUUAACAUGAGGAUCACCCAUGUGAGGAUAUCGAAAUUUAUAUUAAUAUUAUUUUUUCGAGAAGGCACAUUUU”?
apparent Kd (MS2 coat protein [2]; [5]): 124 nM; apparent Kd (MS2 coat protein [2]; [6]): 155 nM

Which results are given for “UUUUAACAUGAGGAUCACCCAUGUGAGGAUAUCGAAAUUUAUAUUAAUAUUUAUUUUUCGAGAAGGCACAUUUU”?
apparent Kd (MS2 coat protein [2]; [5]): 164 nM; apparent Kd (MS2 coat protein [2]; [6]): 159 nM

For “UUUUAACAUGAGGAUCACCCAUGUGAGGAUAUCGAAAUUUAUAUUAAUAUUUUUAUUACGAGAAGGCACAUUUU”, which “apparent Kd” value (MS2 coat protein [2]; [5]) is on record?
The value was 73.5 nM.

And the “apparent Kd” value (MS2 coat protein [2]; [6])?
The value was 69.8 nM.

With “UUUUAACAUGAGGAUCACCCAUGUGAGGAUAUCGAAAUUUAUAUUUAUAUUAAUAUAUCGAGAAGGCACAUUUU” as the sequence, how does the “apparent Kd” value (MS2 coat protein [2]; [5]) read?
Its value is 99 nM.

And the “apparent Kd” value (MS2 coat protein [2]; [6])?
Its value is 144 nM.

With “UUUUAAUAAUAGAAGGAGGACUUCAUGAGGAUCACCCAUGUGUUAGUACUUAGGAUAUGUAAUAACAUGAGGAUCACCCAUGUC” as the sequence, how does the “apparent Kd” value (MS2 coat protein [2]; [3]) read?
The value was 44 nM.

What about the “apparent Kd” value (MS2 coat protein [2]; [4]) of the same sequence?
The value was 42.4 nM.

Which “apparent Kd” value (MS2 coat protein [2]; [3]) does the source give for “UUUUACUAGUAAGGAUAUAUUAGCGAUUAGCUUGUAGAAGGUACAGUCUUAUGUAUAACAUGUUAACAUGAGGAUCACCCAUGU” here?
The value was 52 nM.

And the “apparent Kd” value (MS2 coat protein [2]; [4])?
The value was 34.2 nM.

“UUUUAGUGAGGAUAUGUGGCUUCGAUCGUGAGAUCGAGGCUACAGAAGGCACAUGAGGAUCACCCAUGUUCCUG” was tested. Which “apparent Kd” value (MS2 coat protein [2]; [5]) did it give?
Its value is 15.7 nM.

What about the “apparent Kd” value (MS2 coat protein [2]; [6]) of the same sequence?
The value was 55.7 nM.

How did the “apparent Kd” value (MS2 coat protein [2]; [3]) turn out when “UUUUCUCGUGAGAAGGACAUGAGGAUCACCCAUGUAGGAUAUCGUGGGAGACAGGAAUUGAAUCUUCGGAUUCAAUUCCAGUCU” was run?
The value was 107 nM.

What about the “apparent Kd” value (MS2 coat protein [2]; [4]) of the same sequence?
Its value is 10.1 nM.

Which results are given for “UUUUGAAAGUGAGGAUAUGACAUGAGGAUCACCCAUGUAAAGGGAGUUGAAUAUAUAGAAAGAUAUCAGAAGGCACAAAUGUUU”?
apparent Kd (MS2 coat protein [2]; [5]): 178 nM; apparent Kd (MS2 coat protein [2]; [6]): 497 nM

“UUUUGAUGAGGAUAUCGAGGUUAGUACAUGAGGAUCACCCAUGUUAUCCAGGUGUCGGUUCGAGAAGGUAUUGGAC” was tested. Which “apparent Kd” value (MS2 coat protein [2]; [5]) did it give?
The value was 18.5 nM.

What about the “apparent Kd” value (MS2 coat protein [2]; [6]) of the same sequence?
The value was 22.9 nM.
